Results published in PMC7153518 (ACS chemical neuroscience, 2020).
Entries after “also recorded” stand apart in the source; their conditions may differ. Like-named read-outs stand apart in the source and are kept apart here.

Assays:
human TRPV1 = human TRPV1 (Homo sapiens, UniProt Q8NER1); test: FLIPR Ca2+ flux assay; type: cell-based; conditions: for hTRPV1% activation: normalized to Emax of capsaicin (3 μM); for hTRPV1% inhibition: vs EC80 of capsaicin (0.1 μM)
human TRPM8 (hTRPM8) = human TRPM8 (hTRPM8) (Homo sapiens, UniProt Q7Z2W7); type: cell-based
human TRPM8 (hTRPM8), sequence (Q7Z2W7 whole entry): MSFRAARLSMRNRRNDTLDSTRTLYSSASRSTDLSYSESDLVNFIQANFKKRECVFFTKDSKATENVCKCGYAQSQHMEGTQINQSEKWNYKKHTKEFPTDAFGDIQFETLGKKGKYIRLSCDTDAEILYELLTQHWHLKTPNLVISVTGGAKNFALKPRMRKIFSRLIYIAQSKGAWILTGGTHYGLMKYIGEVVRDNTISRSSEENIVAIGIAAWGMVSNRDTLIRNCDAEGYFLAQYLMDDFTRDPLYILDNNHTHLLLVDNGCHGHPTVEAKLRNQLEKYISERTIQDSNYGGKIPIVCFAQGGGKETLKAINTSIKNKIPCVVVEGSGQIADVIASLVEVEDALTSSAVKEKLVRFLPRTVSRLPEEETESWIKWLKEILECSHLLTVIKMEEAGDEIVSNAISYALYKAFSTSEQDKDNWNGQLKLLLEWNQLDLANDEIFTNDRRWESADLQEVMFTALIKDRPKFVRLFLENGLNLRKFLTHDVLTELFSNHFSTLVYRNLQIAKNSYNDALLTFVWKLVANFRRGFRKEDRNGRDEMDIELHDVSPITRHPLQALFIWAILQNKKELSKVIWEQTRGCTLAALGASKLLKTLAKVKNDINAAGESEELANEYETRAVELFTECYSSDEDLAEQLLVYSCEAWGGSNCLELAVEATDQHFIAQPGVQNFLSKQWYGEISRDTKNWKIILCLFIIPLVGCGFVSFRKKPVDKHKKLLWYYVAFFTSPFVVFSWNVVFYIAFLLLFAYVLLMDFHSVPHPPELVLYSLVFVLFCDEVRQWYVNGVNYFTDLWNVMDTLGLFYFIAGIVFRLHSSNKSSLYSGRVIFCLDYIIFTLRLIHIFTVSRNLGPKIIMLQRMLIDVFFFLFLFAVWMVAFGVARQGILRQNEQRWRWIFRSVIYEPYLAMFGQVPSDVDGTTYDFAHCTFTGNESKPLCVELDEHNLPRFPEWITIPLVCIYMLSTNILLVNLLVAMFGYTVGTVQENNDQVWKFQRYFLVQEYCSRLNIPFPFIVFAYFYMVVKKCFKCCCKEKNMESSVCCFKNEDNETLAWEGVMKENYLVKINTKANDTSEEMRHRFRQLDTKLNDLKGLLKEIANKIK

human TRPA1 = human TRPA1 (Homo sapiens, UniProt O75762); test: FLIPR Ca2+ flux assay; type: cell-based; conditions: for hTRPA1% activation: normalized to Emax of AITC (300 μM); for hTRPA1% inhibition: vs EC80 of AITC (10 μM)
human TRPA1, sequence (O75762 whole entry): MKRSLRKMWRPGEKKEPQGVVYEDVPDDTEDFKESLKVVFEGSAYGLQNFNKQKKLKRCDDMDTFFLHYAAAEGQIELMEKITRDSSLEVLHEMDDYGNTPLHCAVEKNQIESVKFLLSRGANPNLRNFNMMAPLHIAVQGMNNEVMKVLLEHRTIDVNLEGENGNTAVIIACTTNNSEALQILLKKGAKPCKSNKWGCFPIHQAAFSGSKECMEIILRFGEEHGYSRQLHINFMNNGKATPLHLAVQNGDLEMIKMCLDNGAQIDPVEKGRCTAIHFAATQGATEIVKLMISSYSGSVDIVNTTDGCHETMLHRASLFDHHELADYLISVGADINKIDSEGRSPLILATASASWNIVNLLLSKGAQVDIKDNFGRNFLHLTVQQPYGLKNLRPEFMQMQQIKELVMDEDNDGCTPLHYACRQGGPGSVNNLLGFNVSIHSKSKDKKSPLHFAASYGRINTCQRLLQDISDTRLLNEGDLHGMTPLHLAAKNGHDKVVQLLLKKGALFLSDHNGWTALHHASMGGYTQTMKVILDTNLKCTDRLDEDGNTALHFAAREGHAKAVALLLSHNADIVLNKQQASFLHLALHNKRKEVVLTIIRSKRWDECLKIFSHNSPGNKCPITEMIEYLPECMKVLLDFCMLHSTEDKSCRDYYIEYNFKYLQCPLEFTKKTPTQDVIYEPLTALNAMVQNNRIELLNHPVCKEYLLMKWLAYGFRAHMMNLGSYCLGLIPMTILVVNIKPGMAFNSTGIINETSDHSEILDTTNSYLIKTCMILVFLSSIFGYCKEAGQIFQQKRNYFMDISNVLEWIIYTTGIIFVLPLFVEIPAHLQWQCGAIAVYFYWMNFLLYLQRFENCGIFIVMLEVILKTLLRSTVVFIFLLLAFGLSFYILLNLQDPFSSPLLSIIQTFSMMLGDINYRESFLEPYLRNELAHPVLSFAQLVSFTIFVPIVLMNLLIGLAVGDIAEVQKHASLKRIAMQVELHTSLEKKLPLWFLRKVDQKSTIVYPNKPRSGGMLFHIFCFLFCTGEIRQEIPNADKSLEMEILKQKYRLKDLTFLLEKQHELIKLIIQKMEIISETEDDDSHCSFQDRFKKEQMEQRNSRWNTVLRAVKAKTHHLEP

[1] = tested on: Oxaliplatin (OXP)-induced cold allodynia in C57 mice; test: Oxaliplatin-induced cold allodynia, acetone test; type: in vivo
Summary of the method: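 Male C57 mice received oxaliplatin (6 mg/kg) on days 1, 3 and 5, with saline and 5% mannitol given i.p., and were tested on day 7. Test compound (DMSO stock diluted in saline, 0.1–1 μg) was injected once into the right hind paw plantar surface. After about 30 min habituation on mesh, acetone-drop cold responses were followed over time. Mean ± SEM, n = 6; one-way ANOVA, Dunnett's.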

[2] = Metabolic stability in mouse liver microsomes; type: in vitro ADME; conditions: male, CD-1, mouse
[3] = tested on: icilin-induced WDS in mice; test: Wet dog shakes; type: in vivo
TRPM8 [4] = conditions: read-out: IC50 (whole-cell patch clamp); cited from earlier work
human TRPM8 = human TRPM8 (Homo sapiens, UniProt Q7Z2W7); conditions: cited from earlier work
human TRPM8, sequence (Q7Z2W7 whole entry): as the sequence (Q7Z2W7 whole entry) above

TRPM8 [5] = conditions: read-out: EC50 previously reported; CHO cells / mouse TRPM8; cited from earlier work
TRPA1 = conditions: read-out: TRPA1 IC50; vs the effect of 80 μM AITC; cited from earlier work
[6] = after single administration of 0.1 and 1 μg

human TRPV1, sequence (Q8NER1 whole entry): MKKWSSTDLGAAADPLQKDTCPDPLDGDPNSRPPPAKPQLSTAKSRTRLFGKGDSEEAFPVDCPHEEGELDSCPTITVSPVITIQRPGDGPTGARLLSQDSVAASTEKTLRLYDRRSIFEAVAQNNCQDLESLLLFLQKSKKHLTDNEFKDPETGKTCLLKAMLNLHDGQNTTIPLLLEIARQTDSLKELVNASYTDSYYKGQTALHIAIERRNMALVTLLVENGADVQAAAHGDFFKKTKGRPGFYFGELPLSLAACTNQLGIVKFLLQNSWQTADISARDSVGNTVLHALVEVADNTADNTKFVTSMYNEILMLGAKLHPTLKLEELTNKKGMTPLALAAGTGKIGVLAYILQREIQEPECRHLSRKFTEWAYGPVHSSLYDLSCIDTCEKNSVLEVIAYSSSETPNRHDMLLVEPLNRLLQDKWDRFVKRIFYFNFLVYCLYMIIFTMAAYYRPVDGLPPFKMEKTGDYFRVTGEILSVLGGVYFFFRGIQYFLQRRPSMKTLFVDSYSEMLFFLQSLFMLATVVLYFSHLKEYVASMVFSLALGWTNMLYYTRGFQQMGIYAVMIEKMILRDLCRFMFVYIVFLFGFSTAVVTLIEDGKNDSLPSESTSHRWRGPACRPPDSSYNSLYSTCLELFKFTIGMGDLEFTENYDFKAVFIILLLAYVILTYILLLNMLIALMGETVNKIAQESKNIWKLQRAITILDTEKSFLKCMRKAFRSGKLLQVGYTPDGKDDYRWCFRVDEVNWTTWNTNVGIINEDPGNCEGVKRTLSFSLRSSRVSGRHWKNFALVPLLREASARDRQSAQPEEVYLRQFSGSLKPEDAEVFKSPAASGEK

O=C(N[C@H]1CC[C@@H]2CCCC[C@@H]2C1)c1ccc(-c2ccccc2)cc1 (racemic) [Compound 12, N-((2SR,9RS,10SR)-Decahydronaphthalen-2-yl)-[1,1′-biphenyl]-4-carboxamide]
hTRPV1% activation (human TRPV1; concn tested 3 nM): 2 ± 1% | hTRPV1% inhibition (human TRPV1; concn tested 3 nM): −12 ± 3% | hTRPV1% activation (human TRPV1; concn tested 30 nM): 3 ± 1% | hTRPV1% inhibition (human TRPV1; concn tested 30 nM): 1.0 ± 2% | higher potency than the diastereomeric mixture (10) (human TRPM8 (hTRPM8); ratio of IC50 values): 4 fold | hTRPA1% activation (human TRPA1; concn tested 3 nM): −2.3 ± 1.0% | hTRPA1% inhibition (human TRPA1; concn tested 3 nM): −0.3 ± 3% | hTRPA1% activation (human TRPA1; concn tested 30 nM): −2.1 ± 0.5% | hTRPA1% inhibition (human TRPA1; concn tested 30 nM): 5 ± 9%

CC1CCC(C(C)C)C(NC(=O)c2ccc(-c3ccccc3)cc2)C1 (centres unmarked) [Compound 2, N-(2-Isopropyl-5-methylcyclohexyl)-[1,1′-biphenyl]-4-carboxamide]
increase of hTRPM8 activity relative to 1 (human TRPM8 (hTRPM8); ratio of IC50 values): 30 fold

O=C(NC1CCCCCC1)c1ccc(-c2ccccc2)cc1 [Compound 5, N-Cycloheptyl-[1,1′-biphenyl]-4-Carboxamide]
hTRPV1% activation (human TRPV1; concn tested 100 nM): 0.0 ± 1.0% | hTRPV1% activation (human TRPV1; concn tested 1 μM): 0.6 ± 1.5% | improvement of hTRPM8 potency relative to 2 (human TRPM8 (hTRPM8); ratio of IC50 values): 8–9 fold | hTRPA1% activation (human TRPA1; concn tested 100 nM): 0.1 ± 0.7% | hTRPA1% activation (human TRPA1; concn tested 1 μM): 0.8 ± 0.5%

O=C(NC1CCCCCCC1)c1ccc(-c2ccccc2)cc1 [Compound 7, N-Cyclooctyl-[1,1′-biphenyl]-4-carboxamide]
hTRPV1% activation (human TRPV1; concn tested 100 nM): −1.9 ± 0.7% | hTRPV1% activation (human TRPV1; concn tested 1 μM): −3.2 ± 0.6% | improvement of hTRPM8 potency relative to 2 (human TRPM8 (hTRPM8); ratio of IC50 values): 8–9 fold | hTRPA1% activation (human TRPA1; concn tested 100 nM): −1.0 ± 0.1% | hTRPA1% activation (human TRPA1; concn tested 1 μM): −1.5 ± 0.9%

O=C(NC1CCCc2ccccc21)c1ccc(-c2ccccc2)cc1 (centres unmarked) [Compound 9, N-(1,2,3,4-Tetrahydronaphthalen-1-yl)-[1,1′-biphenyl]-4-carbox-amide]
loss of potency vs 8 (human TRPM8 (hTRPM8); ratio of IC50 values): 3 fold

O=C(NC1CCC2CCCCC2C1)c1ccc(-c2ccccc2)cc1 (centres unmarked) [Compound 10, N-(Decahydronaphthalen-2-yl)-[1,1′-biphenyl]-4-carboxamide]
inhibition at 0.1 µM (human TRPV1; HEK293, read-out: hTRPV1% inhibition): 2 ± 3% | hTRPV1% activation (human TRPV1; concn tested 10 nM): 2.4 ± 0.8% | hTRPV1% activation (human TRPV1; concn tested 100 nM): 2.3 ± 0.9% | enhancement of TRPM8 potency relative to 8 (human TRPM8 (hTRPM8); ratio of IC50 values): 3500 fold | higher potency than cycloheptyl 5 and cyclooctyl 7 (human TRPM8 (hTRPM8); ratio of IC50 values): 10 fold | hTRPA1% activation (human TRPA1; concn tested 10 nM): 0.2 ± 0.4% | hTRPA1% activation (human TRPA1; concn tested 100 nM): −1.1 ± 0.2%

O=C(NC1CCc2ccccc2C1)c1ccc(-c2ccccc2)cc1 (centres unmarked) [Compound 11, N-(1,2,3,4-Tetrahydronaphthalen-2-yl)-[1,1′-biphenyl]-4-carbox-amide]
hTRPV1% activation (human TRPV1; concn tested 100 nM): −1.8 ± 0.9% | hTRPV1% inhibition (human TRPV1; concn tested 100 nM): −3.1 ± 0.6% | hTRPV1% activation (human TRPV1; concn tested 1 μM): −0.7 ± 1.5% | hTRPV1% inhibition (human TRPV1; concn tested 1 μM): 13 ± 3% | decrease of hTRPM8 potency (vs 10) (human TRPM8 (hTRPM8); ratio of IC50 values): 9 fold | hTRPA1% activation (human TRPA1; concn tested 100 nM): −0.1 ± 0.5% | hTRPA1% inhibition (human TRPA1; concn tested 100 nM): 3 ± 6% | hTRPA1% activation (human TRPA1; concn tested 1 μM): −0.8 ± 0.6% | hTRPA1% inhibition (human TRPA1; concn tested 1 μM): 4 ± 1%

O=C(NC1CCC2(CCCCC2)CC1)c1ccc(-c2ccccc2)cc1 [Compound 13, N-(Spiro[5.5]undecan-3-yl)-[1,1′-biphenyl]-4-carboxamide]
hTRPV1% activation (human TRPV1; concn tested 100 nM): −1.0 ± 0.4% | hTRPV1% activation (human TRPV1; concn tested 1 μM): 0.7 ± 0.2% | hTRPA1% activation (human TRPA1; concn tested 100 nM): 0.2 ± 0.5% | hTRPA1% activation (human TRPA1; concn tested 1 μM): −0.2 ± 1.1%

O=C(NC1CCC2(CCCC2)CC1)c1ccc(-c2ccccc2)cc1 [Compound 14, N-(Spiro[4.5]decan-8-yl)-[1,1′-biphenyl]-4-carboxamide]
effect on OXP effects at 60 min ([1]; 60 min after administration): significantly suppresses OXP effects | time at which attenuated cold allodynia is evident [1, 6]: 15 min | time of maximum inhibition of cold allodynia [1, 6]: 30 min | microsomal CLint at 1 μM ([2]; liver microsomes): 45.5 µL/min/mg | hTRPV1% activation (human TRPV1; concn tested 3 nM): 1 ± 1% | hTRPV1% activation (human TRPV1; concn tested 30 nM): 1 ± 2% | effect on menthol-evoked TRPM8-mediated Ca2+ entry (human TRPM8 (hTRPM8); 3 nM compound vs maximal (100 μM) menthol): significantly (P < 0.01) reduce | effect on icilin-induced Ca2+ influx at higher concentrations (human TRPM8 (hTRPM8); icilin 500 nM): nearly abolishes | hTRPA1% activation (human TRPA1; concn tested 3 nM): −0.8 ± 0.4% | hTRPA1% activation (human TRPA1; concn tested 30 nM): 0.1 ± 1.2% | inhibition of WDS at the highest dose ([3]; 50 mg/kg s.c., compared with gabapentin 25 mg/kg s.c.): efficacy comparable to that observed with a standard analgesic dose of gabapentin | effect on icilin-triggered wet dog shakes ([3]; 1, 30 and 50 mg/kg s.c. 30 min before icilin 10 mg/kg i.p., WDS counted over 30 min, n = 6): dose-dependently blocks; also recorded: marked, dose-dependent antinociceptive behavior

O=C(NC12CC3CC(CC(C3)C1)C2)c1ccc(-c2ccccc2)cc1 [Compound 15, N-(Adamantan-1-yl)-[1,1′-biphenyl]-4-carboxamide]
hTRPV1% activation (human TRPV1; concn tested 30 nM): 1.0 ± 0.2% | hTRPV1% activation (human TRPV1; concn tested 300 nM): 1 ± 2% | hTRPA1% activation (human TRPA1; concn tested 30 nM): −2.6 ± 0.5% | hTRPA1% activation (human TRPA1; concn tested 300 nM): −1.5 ± 0.4%

COc1cc(CN(CCN)C(=O)OC(C)c2ccccc2)ccc1OCc1ccccc1 (centres unmarked) [PBMC]
IC50 (TRPM8 [4]): 0.4 to 0.6 nM

C[C@H](c1ccc(F)cc1)N(Cc1cccc(C(=O)O)c1)C(=O)c1cnc2ccccc2c1 [PF-05105679]
IC50 (human TRPM8; read-out: human TRPM8 IC50, WS-12-mediated activation): 181 ± 7.21 nM | IC50 (human TRPM8; read-out: human TRPM8 IC50, voltage-mediated activation): 103 ± 29.4 nM

O=C(O)c1ccc(S(=O)(=O)N(Cc2ccc(OC(F)(F)F)cc2)c2ncc(C(F)(F)F)cc2Cl)cc1 [RQ-00203078]
IC50 (human TRPM8; read-out: reported potency at hTRPM8): < 10 nM

O=C1NC(c2cccc([N+](=O)[O-])c2)=CCN1c1ccccc1O [icilin, 3-(2-hydroxyphenyl)-6-(3-nitrophenyl)-3,4-dihydropyrimidin-2(1H)-one]
EC50 (TRPM8 [5]): 120 to 200 nM

Cl.Cl.Cl.Cl.Cl.Cl.N.N.N.N.N.N.N.N.N.N.N.N.N.N.[O-2].[O-2].[Ru+3].[Ru+3].[Ru+4] [ruthenium red, reference compound]
IC50 (human TRPA1; read-out: TRPA1 IC50, vs AITC (10 μM)-activated [Ca2+]i release): 162 ± 33 nM | IC50 (TRPA1): 29 ± 6 nM

C[C@]12CC[C@H]3[C@@H](CCC4=CC(=O)CC[C@@]43C)[C@@H]1CC[C@@H]2O [testosterone, reference compound]
microsomal CLint ([2]; microsomes): 372 µL/min/mg
